Measurements from ChEMBL document CHEMBL1949649, “5-sulfonyl-benzimidazoles as selective CB2 agonists-part 2” (Bioorg Med Chem Lett, 2012).
In brackets after ≈: the same amount, converted by molar mass. Activity calls are given as the source filed them. The rule behind the calls is not given here.

Tests used:
Cannabinoid receptor 2 = Cannabinoid receptor 2 (Homo sapiens, UniProt P34972); experiment: Agonist activity at human CB2 receptor; assay type: functional
Cannabinoid receptor 1 = Cannabinoid receptor 1 (Homo sapiens, UniProt P21554); experiment: Agonist activity at human CB1 receptor; assay type: functional
Cannabinoid receptor 1, sequence (P21554 whole entry): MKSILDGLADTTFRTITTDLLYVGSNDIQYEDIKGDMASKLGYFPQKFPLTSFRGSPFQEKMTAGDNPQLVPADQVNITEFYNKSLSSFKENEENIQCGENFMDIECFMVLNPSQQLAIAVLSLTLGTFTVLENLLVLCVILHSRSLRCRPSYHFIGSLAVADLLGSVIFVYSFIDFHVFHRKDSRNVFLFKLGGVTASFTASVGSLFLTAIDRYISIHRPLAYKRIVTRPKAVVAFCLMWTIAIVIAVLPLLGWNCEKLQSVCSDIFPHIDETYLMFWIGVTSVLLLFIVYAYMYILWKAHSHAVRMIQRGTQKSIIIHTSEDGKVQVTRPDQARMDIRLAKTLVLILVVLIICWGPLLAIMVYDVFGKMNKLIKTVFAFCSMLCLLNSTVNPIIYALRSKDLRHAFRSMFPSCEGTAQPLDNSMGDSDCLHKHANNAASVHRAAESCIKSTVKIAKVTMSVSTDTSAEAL

[1] = Drug metabolism in human liver microsomes after 15 mins; assay type: ADME, Microsome; details: read-out: Drug metabolism
Rattus norvegicus [2] = experiment: Toxicity in rat assessed as decrease in body temperature at 10 mg/kg, ip by modified tetrad test; assay type: organism-based; parameters: dose 10 mg/kg, route intraperitoneal; details: in vivo
Rattus norvegicus [3] = experiment: Toxicity in rat up to 40 mg/kg, ip by modified tetrad test; assay type: organism-based; parameters: dose 40 mg/kg, route intraperitoneal; details: in vivo
[4] = Lipophilicity, Log P of the compound; assay type: physicochemical; details: octanol/water
[5] = Solubility of the compound in water; assay type: physicochemical
[6] = Drug metabolism in human liver microsomes at 5 uM after 60 mins; assay type: ADME, Microsome; details: read-out: Drug metabolism
In short: (§1)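 Test compound incubated at 5 µM with liver microsomes (human, rat, mouse or dog) for 60 min; read-out is % of compound metabolised.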

[7] = Drug metabolism in rat liver microsomes at 5 uM after 60 mins; assay type: ADME, Microsome; details: read-out: Drug metabolism; in short: as §1
[8] = Drug metabolism in mouse liver microsomes at 5 uM after 60 mins; assay type: ADME, Microsome; details: read-out: Drug metabolism; in short: as §1
[9] = Drug metabolism in dog liver microsomes at 5 uM after 60 mins; assay type: ADME, Canis lupus familiaris, Microsome; details: read-out: Drug metabolism; in short: as §1
[10] = Clearance in Sprague-Dawley rat at 2.5 mg/kg, iv and 10 mg/kg, po; assay type: ADME, organism-based; details: in vivo
[11] = Volume of distribution in Sprague-Dawley rat at 2.5 mg/kg, iv and 10 mg/kg, po; assay type: ADME, organism-based; details: in vivo
[12] = Half life in Sprague-Dawley rat at 2.5 mg/kg, iv; assay type: ADME, organism-based; parameters: dose 2.5 mg/kg, route intravenous; details: in vivo
[13] = Half life in Sprague-Dawley rat at 10 mg/kg, po; assay type: ADME, organism-based; parameters: dose 10 mg/kg, route oral; details: in vivo
[14] = Absolute oral bioavailability in Sprague-Dawley rat at 10 mg/kg; assay type: ADME, organism-based; details: in vivo
[15] = Ratio drug uptake in brain to plasma of Sprague-Dawley rat at 2.5 mg/kg, iv and 10 mg/kg, po; assay type: ADME, organism-based; details: read-out: BPR
In short: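 Rat tissue distribution study; brain and plasma levels compared as brain/plasma ratio.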

[16] = Clearance in Beagle dog at 1 mg/kg, iv and 5 mg/kg, po; assay type: ADME, organism-based, Canis lupus familiaris; details: in vivo
In short: (§2)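 Beagle dogs dosed at 1 mg/kg iv and 5 mg/kg po; plasma kinetics give clearance, volume of distribution, iv and po half-life, and absolute oral bioavailability.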

[17] = Volume of distribution in Beagle dog at 1 mg/kg, iv and 5 mg/kg, po; assay type: ADME, organism-based, Canis lupus familiaris; details: in vivo; in short: as §2
[18] = Half life in Beagle dog at 1 mg/kg, iv; assay type: ADME, organism-based, Canis lupus familiaris; parameters: dose 1 mg/kg, route intravenous; details: in vivo; in short: as §2
[19] = Half life in Beagle dog at 5 mg/kg, po; assay type: ADME, organism-based, Canis lupus familiaris; parameters: dose 5 mg/kg, route oral; details: in vivo; in short: as §2
[20] = Absolute oral bioavailability in Beagle dog at 5 mg/kg; assay type: ADME, organism-based, Canis lupus familiaris; details: in vivo; in short: as §2
Rattus norvegicus [21] = experiment: Antinociceptive activity in rat at 10 mg/kg by hot plate method; assay type: functional, organism-based; parameters: dose 10 mg/kg
Rattus norvegicus [22] = experiment: Antinociceptive activity in rat at 10 mg/kg by tail withdrawal reflex test; assay type: functional, organism-based; parameters: dose 10 mg/kg
Rattus norvegicus [23] = experiment: Antinociceptive activity in rat at 10 mg/kg by paw flick test; assay type: functional, organism-based; parameters: dose 10 mg/kg
Rattus norvegicus [24] = organism: Rattus norvegicus; experiment: Antihyperalgesic activity against Freund's adjuvant-induced thermal hyperalgesia in rat; assay type: functional, organism-based
Rattus norvegicus [25] = organism: Rattus norvegicus; experiment: Antihyperalgesic activity against carrageenan-induced thermal hyperalgesia in rat; assay type: functional, organism-based
Rattus norvegicus [26] = experiment: Antiallodynic activity in rat chronic constriction injury-induced neuropathic pain model assessed as reversal of pain response at 10 to 40 mg/kg/day, sc; assay type: functional, organism-based
In short: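 Chronic constriction injury of rats (n = 7 per group); daily subcutaneous dosing over repeated days, with morphine as comparator. Cold allodynia read as lifting on a cold plate at 0 °C for 4 min.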

Mus musculus = experiment: Antiinflammatory activity in mouse EAE model of multiple sclerosis assessed as delay in neurological signs of autoimmune encephalomyelitis disease progression at 40 mg/kg/day, po administered from day 8 to day 16; assay type: functional, organism-based
In short: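 Mice with experimental autoimmune encephalomyelitis given chronic oral dosing at 40 mg/kg; neurological signs scored as EAE disease scores over time.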

[27] = Solubility of the compound in 10% cyclodextrin
[28] = Kinetic solubility of the compound at pH 7.4; assay type: physicochemical; details: buffer, read-out: Kinetic_solubility

Cannabinoid receptor 2, sequence (P34972 whole entry): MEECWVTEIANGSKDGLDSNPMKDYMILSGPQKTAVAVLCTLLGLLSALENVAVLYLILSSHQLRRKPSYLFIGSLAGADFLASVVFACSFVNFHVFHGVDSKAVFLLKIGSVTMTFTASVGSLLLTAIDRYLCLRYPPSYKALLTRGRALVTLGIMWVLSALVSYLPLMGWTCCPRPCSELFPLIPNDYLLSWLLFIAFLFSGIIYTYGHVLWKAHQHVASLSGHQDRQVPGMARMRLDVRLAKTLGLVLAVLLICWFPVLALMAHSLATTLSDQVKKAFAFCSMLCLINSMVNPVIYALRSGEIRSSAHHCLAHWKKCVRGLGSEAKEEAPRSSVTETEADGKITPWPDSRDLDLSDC

CCS(=O)(=O)c1ccc2c(c1)nc(C(C)(C)C)n2CC1CCN(C=O)CC1
EC50 (Cannabinoid receptor 2): 23 nM | EC50 (Cannabinoid receptor 1): > 10000 nM | metabolised at 0.25 h [1]: 7%

CC(=O)N1CCC(Cn2c(C(C)(C)C)nc3cc(S(=O)(=O)c4ccc(F)cc4)ccc32)CC1
EC50 (Cannabinoid receptor 2): 2.9 nM | EC50 (Cannabinoid receptor 1): > 10000 nM | metabolised at 0.25 h [1]: 8% | Activity (Rattus norvegicus [2]): Toxic

CC(C)(C)c1nc2cc(S(=O)(=O)CCCC(F)(F)F)ccc2n1CC1CCN(C(=O)C(F)(F)F)CC1
EC50 (Cannabinoid receptor 1): > 10000 nM | metabolised at 0.25 h [1]: 20%

CC(C)(C)c1nc2cc(S(=O)(=O)c3ccnc(OCCCO)c3)ccc2n1CC1CCOCC1
EC50 (Cannabinoid receptor 2): 1.2 nM | metabolised at 0.25 h [1]: 40%

CC(=O)N1CCC(Cn2c(C(C)(C)C)nc3cc(S(=O)(=O)CC4CC4)ccc32)CC1
EC50 (Cannabinoid receptor 2): 8.2 nM | EC50 (Cannabinoid receptor 1): > 10000 nM | metabolised at 0.25 h [1]: 18% | Activity (Rattus norvegicus [3]): Non-toxic | logP [4]: 1.67 | solubility [5]: 1.5 mg/mL (≈ 3.48 mM) | metabolised at 1 h, 5 µM [6]: 5% | metabolised at 1 h, 5 µM [7]: 0% | metabolised at 1 h, 5 µM [8]: 12% | metabolised at 1 h, 5 µM [9]: 4% | clearance [10]: 41.7 mL/min/kg | Vd [11]: 4.4 L/kg | half-life [12]: 1.3 h | half-life [13]: 4 h | bioavailability [14]: 56% | Kp [15]: 0.18 | clearance [16]: 13.3 mL/min/kg | Vd [17]: 1.9 L/kg | half-life [18]: 3 h | half-life [19]: 3.2 h | bioavailability [20]: 86% | Activity (Rattus norvegicus [21]): inactive | Activity (Rattus norvegicus [22]): inactive | Activity (Rattus norvegicus [23]): inactive | Activity (Rattus norvegicus [24]): inactive | Activity (Rattus norvegicus [25]): inactive | Activity (Rattus norvegicus [26]): inactive | Activity (Mus musculus): Active | solubility [27]: 25 mg/mL (≈ 57.9 mM)

CCS(=O)(=O)c1ccc2c(c1)nc(C(C)(C)C)n2CC1CCS(=O)(=O)CC1
EC50 (Cannabinoid receptor 2): 28 nM | EC50 (Cannabinoid receptor 1): > 10000 nM

COCC(=O)N1CCC(Cn2c(C(C)(C)C)nc3cc(S(=O)(=O)CCCC(F)(F)F)ccc32)CC1
EC50 (Cannabinoid receptor 1): > 10000 nM

CCOc1cc(S(=O)(=O)c2ccc3c(c2)nc(C(C)(C)C)n3CC2CCOCC2)ccn1
EC50 (Cannabinoid receptor 1): 1280 nM | metabolised at 0.25 h [1]: 48% | solubility kinetic [28]: < 1 µM

COCCCc1cc(S(=O)(=O)c2ccc3c(c2)nc(C(C)(C)C)n3CC2CCOCC2)ccn1
EC50 (Cannabinoid receptor 2): 1.1 nM | EC50 (Cannabinoid receptor 1): > 10000 nM | metabolised at 0.25 h [1]: 93%

CC(=O)N1CCC(Cn2c(C(C)(C)C)nc3cc(S(=O)(=O)C4CCCC4)ccc32)CC1
EC50 (Cannabinoid receptor 1): > 10000 nM | metabolised at 0.25 h [1]: 87%

CC(C)(C)c1nc2cc(S(=O)(=O)c3nccs3)ccc2n1CC1CCN(C=O)CC1
EC50 (Cannabinoid receptor 2): 8.4 nM | EC50 (Cannabinoid receptor 1): 321 nM | Activity (Rattus norvegicus [2]): Toxic

CC(C)(C)c1nc2cc(S(=O)(=O)CCCC(F)(F)F)ccc2n1CC1CCN(C=O)CC1
EC50 (Cannabinoid receptor 1): 5620 nM | metabolised at 0.25 h [1]: 17%

CC(=O)N1CCC(Cn2c(C(C)(C)C)nc3cc(S(=O)(=O)c4ccncc4)ccc32)CC1
EC50 (Cannabinoid receptor 2): 4.6 nM | EC50 (Cannabinoid receptor 1): > 10000 nM | metabolised at 0.25 h [1]: 29%

CC(=O)N1CCC(Cn2c(C(C)(C)C)nc3cc(S(=O)(=O)CCCO)ccc32)CC1
EC50 (Cannabinoid receptor 1): > 10000 nM

CC(=O)NCCc1cc(S(=O)(=O)c2ccc3c(c2)nc(C(C)(C)C)n3CC2CCOCC2)ccn1
metabolised at 0.25 h [1]: 44%
